Experimental data published in ChEMBL document CHEMBL1128340, “Nonpeptidic inhibitors of human leukocyte elastase. 6. Design of a potent, intratracheally active, pyridone-based trifluoromethyl ketone” (J Med Chem, 1995).
Activity calls are given as the source filed them. The calls are words filed in the database; no cut-off is given here.

How the values were obtained:
Cricetinae gen. sp. [1] = assay: Compound at an intratracheal dose of 100 nM was tested in vivo in hamster for the inhibition of elastase-induced lung hemorrhage by acute hemorrhagic assay; format: functional, Cricetulus griseus
Outline: (§1)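 Hamster acute hemorrhagic assay: test agent given intratracheally at 100 nmol/animal 30 min before intratracheal instillation of 50 μg HLE. Read-out is percent inhibition of elastase-induced lung hemorrhage versus controls. Significance is by Student's t test, P < 0.05; NS means not significant at that dose.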

Neutrophil elastase = molecular target: T1, Neutrophil elastase (Homo sapiens, UniProt P08246); assay: In vitro inhibition constant (Ki) against human leukocyte elastase (HLE-catalyzed hydrolysis of MeO-Suc-Ala-Ala-Pro-Ala-pNA)
T1 sequence (P08246 whole entry): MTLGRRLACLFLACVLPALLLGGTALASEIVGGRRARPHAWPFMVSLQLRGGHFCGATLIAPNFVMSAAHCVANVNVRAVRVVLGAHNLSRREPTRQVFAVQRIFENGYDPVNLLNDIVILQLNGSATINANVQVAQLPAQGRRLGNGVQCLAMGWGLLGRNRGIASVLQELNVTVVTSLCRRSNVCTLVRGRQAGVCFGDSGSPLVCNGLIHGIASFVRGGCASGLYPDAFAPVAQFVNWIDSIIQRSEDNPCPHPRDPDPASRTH

Cricetinae gen. sp. [2] = assay: Compound at an oral dose of 2.5 mg/Kg was tested in vivo in hamster for the inhibition of elastase-induced lung hemorrhage by acute hemorrhagic assay; Not statistically significant; format: functional, organism-based; settings: Cricetulus griseus
Cricetinae gen. sp. [3] = assay: Compound at an oral dose of 5 mg/Kg was tested in vivo in hamster for the inhibition of elastase-induced lung hemorrhage by acute hemorrhagic assay; Not statistically significant; format: functional, organism-based; settings: Cricetulus griseus
Cricetinae gen. sp. [4] = assay: Compound at an intratracheal dose of […] was tested in vivo in hamster for the inhibition of elastase-induced lung hemorrhage by acute hemorrhagic assay; Not statistically significant; format: functional, organism-based; settings: Cricetulus griseus; outline: as §1

Structure (SMILES)	Inhibition (Cricetinae gen. sp. [1]) [%]	Ki (Neutrophil elastase) [nM]	inhibition (Cricetinae gen. sp. [2])	inhibition (Cricetinae gen. sp. [3])	inhibition (Cricetinae gen. sp. [4])
Cc1ccccc1S(=O)(=O)NC(=O)c1ccc(S(=O)(=O)Nc2ccc(-c3ccccc3)n(CC(=O)NC(C(=O)C(F)(F)F)C(C)C)c2=O)cc1 (stereo unspecified)	97	18	inactive		
CC(C)C(NC(=O)Cn1c(-c2ccccc2)ccc(NS(=O)(=O)c2ccccc2)c1=O)C(=O)C(F)(F)F (stereo unspecified)				inactive	inactive
CC(=O)Nc1ccc(S(=O)(=O)Nc2ccc(-c3ccccc3)n(CC(=O)NC(C(=O)C(F)(F)F)C(C)C)c2=O)cc1 (stereo unspecified)	95				
CC(C)C(NC(=O)Cn1c(-c2ccccc2)ccc(NC=O)c1=O)C(=O)C(F)(F)F (stereo unspecified)					inactive
CC(C)C(NC(=O)Cn1c(-c2ccccc2)ccc(NS(=O)(=O)c2ccc(C(=O)NS(=O)(=O)c3ccc(Cl)cc3)cc2)c1=O)C(=O)C(F)(F)F (stereo unspecified)	96	9.4	inactive		
COc1ccc(S(=O)(=O)N[C@H](C(=O)N2CCC[C@H]2C(=O)NC(C(=O)C(F)(F)F)C(C)C)C(C)C)cc1 (stereo partly specified)		8			
